Reference: ChEMBL document CHEMBL1139880, “Potent and selective agonists of human melanocortin receptor 5: cyclic analogues of alpha-melanocyte-stimulating hormone” (J Med Chem, 2007)

Key:
[1] = target: Melanocortin receptor 5 (Homo sapiens, UniProt P33032); test: Displacement of [125I]NDPalphaMSH from human cloned MC5R expressed in CHO cells; assay type: cell-based
[2] = target: Melanocortin receptor 3 (Homo sapiens, UniProt P41968); test: Displacement of [125I]NDPalphaMSH from human cloned MC3R expressed in CHO cells; assay type: cell-based
Melanocortin receptor 3, sequence (P41968 whole entry): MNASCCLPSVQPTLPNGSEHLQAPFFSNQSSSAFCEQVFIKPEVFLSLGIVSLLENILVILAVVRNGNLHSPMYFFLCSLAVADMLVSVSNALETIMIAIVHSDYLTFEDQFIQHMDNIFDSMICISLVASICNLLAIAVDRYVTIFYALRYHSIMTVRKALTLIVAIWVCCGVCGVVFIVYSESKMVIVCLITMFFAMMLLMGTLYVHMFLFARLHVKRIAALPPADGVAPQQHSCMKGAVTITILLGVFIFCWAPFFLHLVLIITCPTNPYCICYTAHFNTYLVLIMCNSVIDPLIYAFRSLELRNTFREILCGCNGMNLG

[3] = target: T1, Melanocyte-stimulating hormone receptor (Homo sapiens, UniProt Q01726); test: Displacement of [125I]NDPalphaMSH from human cloned melanocortin receptor 1b expressed in CHO cells; assay type: cell-based
T1 sequence (Q01726 whole entry): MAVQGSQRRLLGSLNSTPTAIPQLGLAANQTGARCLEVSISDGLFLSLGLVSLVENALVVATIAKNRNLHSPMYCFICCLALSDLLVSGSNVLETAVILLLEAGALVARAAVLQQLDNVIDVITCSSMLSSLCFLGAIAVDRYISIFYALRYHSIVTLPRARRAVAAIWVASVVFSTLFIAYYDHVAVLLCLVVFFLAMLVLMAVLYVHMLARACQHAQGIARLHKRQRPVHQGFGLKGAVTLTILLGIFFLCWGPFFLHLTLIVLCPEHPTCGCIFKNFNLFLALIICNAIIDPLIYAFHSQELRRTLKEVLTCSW

[4] = target: T1, Melanocyte-stimulating hormone receptor; test: Agonist activity at human melanocortin receptor 1b expressed in CHO cells assessed as cAMP accumulation; assay type: functional, cell-based
In short: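 Dissociated CHO cells were spun 5 min and resuspended in Earle's balanced salt solution with 10 mM HEPES pH 7.5, 5 mM MgCl2, 1 mM glutamine and 1 mg/mL BSA. They were incubated 40 min at room temperature with compound (0.003–5000 nM) plus 0.6 mM IBMX, then lysed with 0.1 M HCl. cAMP was measured by Flashplate cAMP assay.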

[5] = target: Melanocortin receptor 4 (Homo sapiens, UniProt P32245); test: Displacement of [125I]NDPalphaMSH from human cloned MC4R expressed in CHO cells; assay type: cell-based
Melanocortin receptor 4, sequence (P32245 whole entry): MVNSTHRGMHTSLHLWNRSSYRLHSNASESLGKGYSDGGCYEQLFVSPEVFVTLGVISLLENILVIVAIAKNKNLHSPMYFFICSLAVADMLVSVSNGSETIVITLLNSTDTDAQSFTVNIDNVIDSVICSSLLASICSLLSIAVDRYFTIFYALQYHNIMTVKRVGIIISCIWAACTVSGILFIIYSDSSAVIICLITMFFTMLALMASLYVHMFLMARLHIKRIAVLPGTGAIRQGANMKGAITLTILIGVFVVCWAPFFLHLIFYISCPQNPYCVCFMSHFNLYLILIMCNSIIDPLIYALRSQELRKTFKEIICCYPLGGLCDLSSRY

Melanocortin receptor 5, sequence (P33032 whole entry): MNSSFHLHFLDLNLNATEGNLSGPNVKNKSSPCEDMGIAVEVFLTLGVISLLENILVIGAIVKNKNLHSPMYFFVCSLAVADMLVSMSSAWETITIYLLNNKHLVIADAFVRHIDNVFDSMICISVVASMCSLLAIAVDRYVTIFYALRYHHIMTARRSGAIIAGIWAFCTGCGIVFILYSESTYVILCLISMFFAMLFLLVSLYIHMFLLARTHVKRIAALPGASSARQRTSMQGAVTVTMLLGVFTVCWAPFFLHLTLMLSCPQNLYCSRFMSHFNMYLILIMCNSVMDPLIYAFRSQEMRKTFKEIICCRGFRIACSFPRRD

Row | IC50 [3] | EC50 [4] | Compound | also measured
1 | > 10 µM | > 2.5 µM | CCCC[C@H](NC(C)=O)C(=O)N[C@H]1CC(=O)NCCCC[C@@H](C(N)=O)NC(=O)[C@H](Cc2c[nH]c3ccccc23)NC(=O)[C@@H]2CCCN2C(=O)[C@@H](Cc2ccc(O)cc2)NC(=O)[C@H](Cc2cnc[nH]2)NC1=O | 
2 | > 10 µM |  | CCCC[C@H](NC(C)=O)C(=O)N[C@H]1CC(=O)NCCCC[C@@H](C(N)=O)NC(=O)[C@H](Cc2c[nH]c3ccccc23)NC(=O)[C@@H]2CCCN2C(=O)[C@@H](CCCC)NC(=O)[C@H](Cc2cnc[nH]2)NC1=O | 
3 | 0.98 µM (antagonist) | > 1 µM | CCCC[C@H](NC(C)=O)C(=O)N[C@H]1CC(=O)NCCCC[C@@H](C(N)=O)NC(=O)[C@H](Cc2c[nH]c3ccccc23)NC(=O)[C@@H]2CCCN2C(=O)[C@H](Cc2ccccc2)NC(=O)[C@H](Cc2cnc[nH]2)NC1=O | 
4 | > 10 µM |  | CCCC[C@H](NC(C)=O)C(=O)N[C@H]1CC(=O)NCCCC[C@@H](C(N)=O)NC(=O)[C@H](Cc2c[nH]c3ccccc23)NC(=O)[C@@H]2CCCN2C(=O)[C@@H](Cc2cnc[nH]2)NC(=O)[C@H](Cc2cnc[nH]2)NC1=O | 
5 | 2.5 µM (antagonist) | 1.3 µM (agonist) | CCCC[C@H](NC(C)=O)C(=O)N[C@H]1CC(=O)NCCCC[C@@H](C(N)=O)NC(=O)[C@H](Cc2c[nH]c3ccccc23)NC(=O)[C@@H]2CCCN2C(=O)[C@@H](Cc2ccccc2)NC(=O)[C@H](Cc2cnc[nH]2)NC1=O | 

Further lines, the molecule ahead of its results:

Row | Compound | IC50 [3] | EC50 [4] | also measured
6 | CCCC[C@H](NC(C)=O)C(=O)N[C@H]1CC(=O)NCCCC[C@@H](C(N)=O)NC(=O)[C@H](Cc2c[nH]c3ccccc23)NC(=O)[C@@H]2CCCN2C(=O)[C@@H](CCCCN)NC(=O)[C@H](Cc2cnc[nH]2)NC1=O | > 10 µM |  | IC50 [1]: > 10 µM; IC50 [2]: > 10 µM
7 | CCCC[C@H](NC(C)=O)C(=O)N[C@H]1CC(=O)NCCCC[C@@H](C(N)=O)NC(=O)[C@H](Cc2c[nH]c3ccccc23)NC(=O)[C@@H]2CCCN2C(=O)[C@@H](Cc2ccc3ccccc3c2)NC(=O)[C@H](Cc2cnc[nH]2)NC1=O | 0.88 µM (antagonist) | 0.089 µM (agonist) | 
8 | CCCC[C@H](NC(C)=O)C(=O)N[C@H]1CC(=O)NCCCC[C@@H](C(N)=O)NC(=O)[C@H](Cc2c[nH]c3ccccc23)NC(=O)[C@@H]2CCCN2C(=O)[C@@H](CCC(N)=O)NC(=O)[C@H](Cc2c[nH]cn2)NC1=O | > 10 µM |  | IC50 [1]: > 10 µM; IC50 [2]: > 10 µM; IC50 [5]: > 10 µM
9 | CCCC[C@H](NC(C)=O)C(=O)N[C@H]1CC(=O)NCCCC[C@@H](C(N)=O)NC(=O)[C@H](Cc2c[nH]c3ccccc23)NC(=O)[C@@H]2CCCN2C(=O)[C@H]2Cc3ccccc3CN2C(=O)[C@H](Cc2cnc[nH]2)NC1=O |  |  | IC50 ([1]; cho): > 10 µM; IC50 ([2]; cho): > 10 µM; IC50 ([3]; cho): > 10 µM
10 | CCCC[C@H](NC(C)=O)C(=O)N[C@H]1CC(=O)NCCCC[C@@H](C(N)=O)NC(=O)[C@H](Cc2c[nH]c3ccccc23)NC(=O)[C@@H]2CCCN2C(=O)[C@@H](CCC(=O)O)NC(=O)[C@H](Cc2c[nH]cn2)NC1=O | > 10 µM |  | IC50 [1]: > 10 µM; IC50 [2]: > 10 µM; IC50 [5]: > 10 µM
11 | CCCC[C@H](NC(C)=O)C(=O)N[C@H]1CC(=O)NCCCC[C@@H](C(N)=O)NC(=O)[C@H](Cc2c[nH]c3ccccc23)NC(=O)[C@@H]2CCCN2C(=O)[C@@H](C(c2ccccc2)c2ccccc2)NC(=O)[C@H](Cc2c[nH]cn2)NC1=O |  |  | IC50 ([1]; cho): 1.5 µM (antagonist); IC50 ([2]; cho): > 10 µM; IC50 ([5]; cho): 0.074 µM (antagonist); IC50 ([3]; cho): 2.9 µM (antagonist)
12 | CCCC[C@H](NC(C)=O)C(=O)N[C@H]1CC(=O)NCCCC[C@@H](C(N)=O)NC(=O)[C@H](Cc2c[nH]c3ccccc23)NC(=O)[C@@H]2CCCN2C(=O)[C@H](Cc2ccc(OC)cc2)NC(=O)[C@H](Cc2cnc[nH]2)NC1=O | > 2 µM |  | 
13 | CCCC[C@H](NC(C)=O)C(=O)N[C@H]1CC(=O)NCCCC[C@@H](C(N)=O)NC(=O)[C@H](Cc2c[nH]c3ccccc23)NC(=O)[C@@H]2CCCN2C(=O)[C@@H](Cc2ccc(OC)cc2)NC(=O)[C@H](Cc2cnc[nH]2)NC1=O | 0.5 µM (antagonist) | 0.05 µM (agonist) | 
